{"source": "PubChem BioAssay AID1899", "about": "(The Scripps Research Institute Molecular Screening Center, 2009)", "note": "The campaign covered roughly 300,000 compounds. About 1,000 (0.33%) were called active.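 Rule for the calls: active = inhibition above the mean of all tested compounds plus 3 SD, set per screening campaign (cut at about 45% in these data); inactive = the rest.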 The list comes from a sample in which actives are over-represented; it also holds similar structures and randomly drawn compounds."}
{"system": "HCV core protein (residues 1-106) dimerization", "experiment": "inhibitors of HCV core protein dimerization, primary screen, biochemical, TR-FRET, high-throughput (AID 1899)", "conditions": "TR-FRET GST/Flag-core106 dimerization, 1536-well; at 5 µM; stronger effect = higher value", "in_short": "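Assay system – GST-tagged and Flag-tagged HCV core protein residues 1-106 · Quantity – core106 proteins, GST 13.5 nM and Flag 17 nM · Benchmarks – unlabelled core106 and no-GST-core106 wells · Read-out basis – percent inhibition of core106 dimerization signal · Detection – time-resolved FRET, ex 340 nm, em 617 and 671 nm · Schedule – 4 h at 22.5 °C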"}
{"smiles": "O=C1NC(=O)N(c2ccccc2)C(=O)/C1=C/c1ccc([N+](=O)[O-])s1", "inhibition": "-5.13% (inactive)"}
{"smiles": "Cc1cccc(N2C(=O)NC(=O)/C(=C\\c3cnn(-c4ccccc4)c3)C2=O)c1", "inhibition": "46.9% (active)"}
{"smiles": "CN1C2C=C(N(C(=O)c3ccc(Cl)cc3)c3ccccc3)CC1CC2", "note": "(stereo not given)", "inhibition": "-2.38% (inactive)"}
{"smiles": "COc1cccc(N2C(=O)NC(=O)/C(=C\\c3cn(C)c4ccccc34)C2=O)c1", "inhibition": "-2.56% (inactive)"}
{"smiles": "CSC1=NP(=S)(SC)N(C)c2nc3n(c21)CCC3", "note": "(stereo not given)", "inhibition": "8.93% (inactive)"}
